This passage reports selectivity ratio and IC90 results from ChEMBL document CHEMBL1144242, “Synthesis and antituberculosis activity of 5-methyl/trifluoromethoxy-1H-indole-2,3-dione 3-thiosemicarbazone derivatives” (Bioorg Med Chem, 2008).

Each structure is given as a SMILES string. Converted amounts (≈) assume the structure as drawn. A value given as a limit tells only on which side of the number the result lay.

Tested on in the first series: not listed separately
As to the kind of experiment: Selectivity index, ratio of IC50 for african green monkey Vero cells to IC90 for Mycobacterium tuberculosis H37Rv. It counts as toxicity, cell-based. The note with it: read-out: Selectivity Index. The method in brief:
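SI = VERO cell IC50 / M. tuberculosis H37Rv MIC. VERO cells exposed 72 h at concentrations up to 10x the H37Rv MIC; viability by MTT (CellTiter 96); IC50 from dose-response curve fit. MIC from MABA against H37Rv in BACTEC 12B medium, 37 °C, 90% fluorescence reduction defining IC90.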
For the compound `O=C1/C(=N\NC(=S)Nc2ccc(Br)cc2)c2cc(OC(F)(F)F)ccc2N1CN1CCOCC1`, the selectivity ratio was determined as 2.46.

In the case of `O=C1/C(=N\NC(=S)NC2CCCCC2)c2cc(OC(F)(F)F)ccc2N1CN1CCOCC1`, the selectivity ratio is 4.12. On the same count and under the same terms, as for `O=C1Nc2ccc(OC(F)(F)F)cc2/C1=N/NC(=S)Nc1ccc(F)cc1`, the figure is 1.64.

As for `Cc1ccc2c(c1)/C(=N/NC(=S)Nc1cccc(Br)c1)C(=O)N2`, the selectivity ratio came to 0.473.

Turning to `O=C1Nc2ccc(OC(F)(F)F)cc2/C1=N/NC(=S)Nc1ccc(Br)cc1`, the selectivity ratio was 3.77. Consider `O=C1Nc2ccc(OC(F)(F)F)cc2/C1=N/NC(=S)Nc1ccc(Cl)cc1`, for which the selectivity ratio was 4.2. In the case of `CCCCNC(=S)N/N=C1\C(=O)Nc2ccc(C)cc21`, the selectivity ratio amounted to 4.82.

`Cc1ccc2c(c1)/C(=N/NC(=S)Nc1ccc(F)cc1)C(=O)N2`: the selectivity ratio was less than 0.123. On the same count and under the same terms, in the case of `Cc1ccc2c(c1)/C(=N/NC(=S)Nc1ccccc1)C(=O)N2` it was 0.742; in that of `O=C1/C(=N\NC(=S)Nc2ccc(Cl)cc2)c2cc(OC(F)(F)F)ccc2N1CN1CCOCC1`, 3.19; in that of `Cc1ccc2c(c1)/C(=N/NC(=S)NC1CCCCC1)C(=O)N2`, 1.98.

As to `Cc1ccc2c(c1)/C(=N/NC(=S)Nc1ccc(Cl)cc1)C(=O)N2`, the selectivity ratio came to 3.46. Consider `O=C1/C(=N\NC(=S)Nc2ccc(F)cc2)c2cc(OC(F)(F)F)ccc2N1CN1CCOCC1`, for which the selectivity ratio turned out to be 0.784.

Turning to `CO[C@H]1/C=C/O[C@@]2(C)Oc3c(C)c(O)c4c(O)c(c(/C=N/N5CCN(C)CC5)c(O)c4c3C2=O)NC(=O)/C(C)=C\C=C\[C@H](C)[C@H](O)[C@@H](C)[C@@H](O)[C@@H](C)[C@H](OC(C)=O)[C@@H]1C` [RIFAMPIN], the selectivity ratio was greater than 800.

The test system of the next series is Mycobacterium tuberculosis. Briefly: Antitubercular activity against Mycobacterium tuberculosis H37Rv after 4 days by microplate alamar blue assay. In kind it is functional. As to conditions: 96 h. The method in brief: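 M. tuberculosis H37Rv (ATCC 27294) in BACTEC 12B medium by MABA; 10 twofold dilutions, usually 100 to 0.19 µg/mL; final titer as printed; 37 °C, Alamar Blue added from day 4 once control wells turned pink, read 24 h later (ex 530/em 590 nm). MIC: lowest concentration giving 90% fluorescence reduction vs controls, taken as IC90 from dose-response curve fit.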
In turn, `CN1C(=O)/C(=N\NC(=S)Nc2ccccc2)c2cc(OC(F)(F)F)ccc21` displayed an IC90 greater than 100 µg/mL. For `Cc1ccc(NC(=S)N/N=C2\C(=O)Nc3ccc(C)cc32)cc1`, the IC90 was greater than 100 µg/mL. In turn, `C=CCNC(=S)N/N=C1\C(=O)N(C)c2ccc(C)cc21` showed an IC90 greater than 100 µg/mL. With `CNC(=S)N/N=C1\C(=O)N(C)c2ccc(C)cc21`, the IC90 is greater than 100 µg/mL. Compound `O=C1/C(=N\NC(=S)Nc2ccc(Br)cc2)c2cc(OC(F)(F)F)ccc2N1CN1CCOCC1` came in with an IC90 of 3.03 µg/mL (≈ 5.43 µM). The compound `O=C1/C(=N\NC(=S)Nc2ccc([N+](=O)[O-])cc2)c2cc(OC(F)(F)F)ccc2N1CN1CCOCC1` gave an IC90 greater than 100 µg/mL. `CNC(=S)N/N=C1\C(=O)Nc2ccc(C)cc21` returned an IC90 greater than 100 µg/mL.

`Cc1ccc2c(c1)/C(=N/NC(=S)Nc1ccc(Cl)cc1)C(=O)N2C` showed an IC90 greater than 100 µg/mL.

Take `CNC(=S)N/N=C1\C(=O)N(CN2CCOCC2)c2ccc(OC(F)(F)F)cc21`: the IC90 is greater than 100 µg/mL. Compound `CCNC(=S)N/N=C1\C(=O)N(CN2CCOCC2)c2ccc(OC(F)(F)F)cc21` registered an IC90 greater than 100 µg/mL. Regarding `Cc1ccc2c(c1)/C(=N/NC(=S)NCc1ccccc1)C(=O)N2C`, the IC90 was greater than 100 µg/mL. `Cc1ccc2c(c1)/C(=N/NC(=S)Nc1ccc(F)cc1)C(=O)N2C` yielded an IC90 greater than 100 µg/mL. Take `CN1C(=O)/C(=N\NC(=S)Nc2ccc(Cl)cc2)c2cc(OC(F)(F)F)ccc21`: the IC90 is greater than 100 µg/mL. Turning to `Cc1ccc(NC(=S)N/N=C2\C(=O)N(CN3CCOCC3)c3ccc(OC(F)(F)F)cc32)cc1`, the IC90 was greater than 100 µg/mL. Turning to `CN1C(=O)/C(=N\NC(=S)Nc2ccc(Br)cc2)c2cc(OC(F)(F)F)ccc21`, the IC90 is greater than 100 µg/mL. The compound `Cc1ccc2c(c1)/C(=N/NC(=S)Nc1ccccc1)C(=O)N2C` registered an IC90 greater than 100 µg/mL. Compound `Cc1ccc(NC(=S)N/N=C2\C(=O)N(C)c3ccc(C)cc32)cc1` displayed an IC90 greater than 100 µg/mL. Compound `CN1C(=O)/C(=N\NC(=S)Nc2ccc(F)cc2)c2cc(OC(F)(F)F)ccc21` had an IC90 greater than 100 µg/mL. The compound `O=C1/C(=N\NC(=S)NC2CCCCC2)c2cc(OC(F)(F)F)ccc2N1CN1CCOCC1` registered an IC90 of 5.69 µg/mL (≈ 11.7 µM). As to `O=C1/C(=N\NC(=S)NCc2ccccc2)c2cc(OC(F)(F)F)ccc2N1CN1CCOCC1`, the IC90 is greater than 100 µg/mL. As to `O=C1/C(=N\NC(=S)Nc2ccccc2)c2cc(OC(F)(F)F)ccc2N1CN1CCOCC1`, the IC90 was greater than 100 µg/mL.

`CCCCNC(=S)N/N=C1\C(=O)N(CN2CCOCC2)c2ccc(OC(F)(F)F)cc21` showed an IC90 greater than 100 µg/mL. In turn, `Cc1ccc2c(c1)/C(=N/NC(=S)Nc1ccc(Br)cc1)C(=O)N2` yielded an IC90 greater than 100 µg/mL. `Cc1ccc2c(c1)/C(=N/NC(=S)NC1CCCCC1)C(=O)N2C` returned an IC90 greater than 100 µg/mL. Compound `C=CCNC(=S)N/N=C1\C(=O)N(C)c2ccc(OC(F)(F)F)cc21` gave a concentration for an effect of 90% (IC90) greater than 100 µg/mL.

For `CCCCNC(=S)N/N=C1\C(=O)N(C)c2ccc(OC(F)(F)F)cc21`, the IC90 is greater than 100 µg/mL. As for `Cc1ccc2c(c1)/C(=N/NC(=S)Nc1ccccc1Br)C(=O)N2C`, the IC90 is greater than 100 µg/mL. On to `Cc1ccc2c(c1)/C(=N/NC(=S)Nc1ccc([N+](=O)[O-])cc1)C(=O)N2C`, for which the concentration for an effect of 90% (IC90) was greater than 100 µg/mL. Consider `CNC(=S)N/N=C1\C(=O)N(C)c2ccc(OC(F)(F)F)cc21`, for which the IC90 is greater than 100 µg/mL. As to `CN1C(=O)/C(=N\NC(=S)NC2CCCCC2)c2cc(OC(F)(F)F)ccc21`, the IC90 was greater than 100 µg/mL. The same measure, in the same setting: as for `CN1C(=O)/C(=N\NC(=S)NCc2ccccc2)c2cc(OC(F)(F)F)ccc21`, the figure is greater than 100 µg/mL; as for `O=C1Nc2ccc(OC(F)(F)F)cc2/C1=N/NC(=S)Nc1ccccc1`, greater than 100 µg/mL.

In the case of `Cc1ccc(NC(=S)N/N=C2\C(=O)Nc3ccc(OC(F)(F)F)cc32)cc1`, the IC90 was greater than 100 µg/mL. Take `O=C1Nc2ccc(OC(F)(F)F)cc2/C1=N/NC(=S)Nc1ccc(F)cc1`: the IC90 amounted to 1.55 µg/mL (≈ 3.88 µM). As for `Cc1ccc2c(c1)/C(=N/NC(=S)Nc1cccc(Br)c1)C(=O)N2`, the IC90 stood at 1.49 µg/mL (≈ 3.83 µM). For `O=C1Nc2ccc(OC(F)(F)F)cc2/C1=N/NC(=S)NCc1ccccc1`, the IC90 was greater than 100 µg/mL.

With `CCCCNC(=S)N/N=C1\C(=O)N(C)c2ccc(C)cc21`, the IC90 is greater than 100 µg/mL.

In turn, `Cc1ccc2c(c1)/C(=N/NC(=S)NCc1ccccc1)C(=O)N2` registered an IC90 greater than 100 µg/mL. For `CNC(=S)N/N=C1\C(=O)Nc2ccc(OC(F)(F)F)cc21`, the IC90 was greater than 100 µg/mL.

Take `C=CCNC(=S)N/N=C1\C(=O)Nc2ccc(OC(F)(F)F)cc21`: the IC90 is greater than 100 µg/mL.

The compound `O=C1Nc2ccc(OC(F)(F)F)cc2/C1=N/NC(=S)Nc1ccc(Br)cc1` came in with a concentration for an effect of 90% (IC90) of 1.53 µg/mL (≈ 3.33 µM). Compound `CCNC(=S)N/N=C1\C(=O)N(C)c2ccc(C)cc21` gave an IC90 greater than 100 µg/mL. `C=CCNC(=S)N/N=C1\C(=O)Nc2ccc(C)cc21` had an IC90 greater than 100 µg/mL. Same read-out and setting: in the case of `O=C1Nc2ccc(OC(F)(F)F)cc2/C1=N/NC(=S)Nc1ccc(Cl)cc1` it was 1.52 µg/mL (≈ 3.67 µM). Compound `Cc1ccc(NC(=S)N/N=C2\C(=O)N(C)c3ccc(OC(F)(F)F)cc32)cc1` yielded an IC90 greater than 100 µg/mL.

With `O=C1Nc2ccc(OC(F)(F)F)cc2/C1=N/NC(=S)NC1CCCCC1`, the IC90 is greater than 100 µg/mL. Compound `CCCCNC(=S)N/N=C1\C(=O)Nc2ccc(C)cc21` yielded an IC90 of 0.911 µg/mL (≈ 3.14 µM). On to `Cc1ccc2c(c1)/C(=N/NC(=S)Nc1ccc(F)cc1)C(=O)N2`, for which it took 1.59 µg/mL (≈ 4.83 µM) to reach the 90% level (IC90). `Cc1ccc2c(c1)/C(=N/NC(=S)Nc1ccccc1)C(=O)N2`: the IC90 was 1.43 µg/mL (≈ 4.62 µM). Compound `CCNC(=S)N/N=C1\C(=O)N(C)c2ccc(OC(F)(F)F)cc21` gave an IC90 greater than 100 µg/mL. For the compound `CCNC(=S)N/N=C1\C(=O)Nc2ccc(C)cc21`, the IC90 was greater than 100 µg/mL. Same read-out and setting: in the case of `O=C1/C(=N\NC(=S)Nc2ccc(Cl)cc2)c2cc(OC(F)(F)F)ccc2N1CN1CCOCC1` it was 3.04 µg/mL (≈ 5.92 µM); in that of `Cc1ccc2c(c1)/C(=N/NC(=S)NC1CCCCC1)C(=O)N2`, 0.795 µg/mL (≈ 2.51 µM).

On to `Cc1ccc2c(c1)/C(=N/NC(=S)Nc1ccc(Br)cc1)C(=O)N2C`, for which the IC90 is greater than 100 µg/mL.

Compound `CN1C(=O)/C(=N\NC(=S)Nc2ccc([N+](=O)[O-])cc2)c2cc(OC(F)(F)F)ccc21` returned an IC90 greater than 100 µg/mL. `Cc1ccc2c(c1)/C(=N/NC(=S)Nc1ccc(Cl)cc1)C(=O)N2`: the IC90 came to 3.57 µg/mL (≈ 10.3 µM). Turning to `COc1ccc(NC(=S)N/N=C2\C(=O)N(CN3CCOCC3)c3ccc(OC(F)(F)F)cc32)cc1`, the IC90 was greater than 100 µg/mL. Same read-out and setting: in the case of `C=CCNC(=S)N/N=C1\C(=O)N(CN2CCOCC2)c2ccc(OC(F)(F)F)cc21` it was greater than 100 µg/mL. `O=C1/C(=N\NC(=S)Nc2ccc(F)cc2)c2cc(OC(F)(F)F)ccc2N1CN1CCOCC1` came in with an IC90 of 3.06 µg/mL (≈ 6.15 µM). In turn, `Cc1ccc2c(c1)/C(=N/NC(=S)Nc1cccc(Br)c1)C(=O)N2C` gave an IC90 greater than 100 µg/mL. The compound `COc1ccc(NC(=S)N/N=C2\C(=O)Nc3ccc(OC(F)(F)F)cc32)cc1` yielded an IC90 greater than 100 µg/mL. Compound `CCCCNC(=S)N/N=C1\C(=O)Nc2ccc(OC(F)(F)F)cc21` returned an IC90 greater than 100 µg/mL.

As to `CCNC(=S)N/N=C1\C(=O)Nc2ccc(OC(F)(F)F)cc21`, the IC90 was greater than 100 µg/mL. Same read-out and setting: as for `Cc1ccc2c(c1)/C(=N/NC(=S)Nc1ccccc1Br)C(=O)N2`, the figure is greater than 100 µg/mL; as for `Cc1ccc2c(c1)/C(=N/NC(=S)Nc1ccc([N+](=O)[O-])cc1)C(=O)N2`, greater than 100 µg/mL.

`O=C1Nc2ccc(OC(F)(F)F)cc2/C1=N/NC(=S)Nc1ccc([N+](=O)[O-])cc1`: the IC90 is greater than 100 µg/mL.
